ChEMBL document CHEMBL1687722, “Mode of action of Ranbezolid against staphylococci and structural modeling studies of its interaction with ribosomes” (Antimicrob Agents Chemother, 2009)
Converted amounts (≈) assume the structure as drawn. The source made the active and inactive calls. No cut-off for these calls is given here.

Columns and labels:
[1] = tested on: Staphylococcus epidermidis; assay: Induction of bacterial membrane damage in Staphylococcus epidermidis ATCC 23760 at 15 uM by BacLight assay; type: functional
How it was run: (§1)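 Mid-log cells (overnight MHB culture at 37°C, diluted 1:100, grown to OD600 0.5–0.6) washed in water, diluted 1:20 into water containing compound, shaken 15–30 min at room temperature (25°C). Washed, adjusted to OD670 0.325, stained with BacLight reagent (3 µl/ml) for 15 min in the dark. Syto 9 (480/500 nm)/propidium iodide (490/635 nm) fluorescence ratio expressed versus control; <40% of control indicates membrane damage.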

[2] = tested on: Staphylococcus aureus; assay: Induction of bacterial membrane damage in Staphylococcus aureus ATCC 25923 at 15 uM by BacLight assay; type: functional; how it was run: as §1
[3] = tested on: Staphylococcus aureus; assay: Induction of bacterial membrane damage in Staphylococcus aureus ATCC 25923 at 100 uM by BacLight assay; type: functional; how it was run: as §1
[4] = tested on: Staphylococcus epidermidis; assay: Induction of bacterial membrane damage in Staphylococcus epidermidis ATCC 23760 at 100 uM by BacLight assay; type: functional; how it was run: as §1
[5] = tested on: Staphylococcus epidermidis; assay: Antimicrobial activity against Staphylococcus epidermidis ATCC 23760 by microdilution method; type: functional
How it was run: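 MIC determined by broth microdilution in the course of the macromolecular synthesis work; cultures grown in Mueller-Hinton broth.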

[6] = tested on: Staphylococcus aureus; assay: Bacteriostatic activity against Staphylococcus aureus ATCC 25923 at 8 times MIC after 30 hrs by time-kill analysis; type: functional, organism-based
[7] = tested on: Staphylococcus aureus; assay: Inhibition of DNA synthesis in Staphylococcus aureus ATCC 25923 assessed as incorporation of [3H]thymidine at 2 ug/ml by liquid scintillation counter; type: functional, organism-based
How it was run: (§2)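 Whole-cell macromolecular synthesis. Cells grown in MHB to early log phase (OD600 0.3) were given a labelled precursor: [3H]thymidine, [3H]uridine or [3H]N-acetylglucosamine at 1 µCi/ml, or [14C]isoleucine or [14C]acetate at 0.1 µCi/ml. Drug was added 5 min later. Macromolecules were precipitated with ice-cold TCA (5% final), filtered, dried overnight at 37°C and counted by scintillation. A pathway-specific antibiotic was run as positive control.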

[8] = tested on: Staphylococcus epidermidis; assay: Bacteriostatic activity against Staphylococcus epidermidis ATCC 23760 at 4 X MIC after 24 hrs by time-kill analysis; type: functional, organism-based
[9] = tested on: Staphylococcus epidermidis; assay: Inhibition of cell wall synthesis in Staphylococcus epidermidis ATCC 23760 assessed as incorporation of [3H]N-acetylglucosamine at 2 ug/ml after 60 mins by liquid scintillation counter; type: functional, organism-based; how it was run: as §2
[10] = Inhibition of ribosomal activity in Escherichia coli S30 by coupled transcription/translation assay; type: subcellular, Ribosome
How it was run: (§3)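 Cell-free coupled transcription/translation of a luciferase gene, using E. coli S30 extract (bacterial) or a TNT kit (mammalian ribosomes). Percent inhibition of luciferase activity across a range of drug concentrations was calculated relative to the no-drug control.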

[11] = tested on: Staphylococcus aureus; assay: Inhibition of RNA synthesis in Staphylococcus aureus ATCC 25923 assessed as incorporation of [3H]uridine at 2 ug/ml by liquid scintillation counter; type: functional, organism-based; how it was run: as §2
[12] = tested on: Staphylococcus aureus; assay: Induction of bacterial membrane damage in Staphylococcus aureus ATCC 25923 at 4 ug/mL by BacLight assay; type: functional, organism-based
How it was run: (§4)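 BacLight membrane integrity. Mid-log MHB cultures (OD600 0.5–0.6) were washed and resuspended in water, then exposed to drug at 1–8 µg/ml for 15–30 min at room temperature (25°C) with shaking. Cells were washed, set to OD670 0.325 and stained with Syto 9/propidium iodide for 15 min in the dark. The Syto 9 (480/500 nm) to PI (490/635 nm) fluorescence ratio was compared with untreated controls. Valinomycin and CCCP served as positive controls.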

[13] = tested on: Ribosome; assay: Inhibition of mammalian ribosomal activity by coupled transcription/translation assay; type: subcellular; how it was run: as §3
[14] = tested on: Staphylococcus epidermidis; assay: Inhibition of lipid synthesis in Staphylococcus epidermidis ATCC 23760 assessed as incorporation of [14C]acetate at 2 ug/ml after 60 mins by liquid scintillation counter; type: functional, organism-based; how it was run: as §2
[15] = tested on: Staphylococcus epidermidis; assay: Induction of bacterial membrane damage in Staphylococcus epidermidis ATCC 23760 at 4 ug/mL by BacLight assay; type: functional, organism-based; how it was run: as §4
[16] = tested on: Staphylococcus epidermidis; assay: Inhibition of RNA synthesis in Staphylococcus epidermidis ATCC 23760 assessed as incorporation of [3H]uridine at 2 ug/ml by liquid scintillation counter; type: functional, organism-based; how it was run: as §2
[17] = tested on: Staphylococcus epidermidis; assay: Inhibition of protein synthesis in Staphylococcus epidermidis ATCC 23760 assessed as incorporation of [14C]isoleucine at 2 ug/ml by liquid scintillation counter; type: functional, organism-based; how it was run: as §2
[18] = tested on: Staphylococcus aureus; assay: Inhibition of protein synthesis in Staphylococcus aureus ATCC 25923 assessed as incorporation of [14C]isoleucine at 2 ug/ml by liquid scintillation counter; type: functional, organism-based; how it was run: as §2
[19] = tested on: Staphylococcus epidermidis; assay: Inhibition of DNA synthesis in Staphylococcus epidermidis ATCC 23760 assessed as incorporation of [3H]thymidine at 2 ug/ml by liquid scintillation counter; type: functional, organism-based; how it was run: as §2
[20] = tested on: Staphylococcus epidermidis; assay: Induction of bacterial membrane damage in Staphylococcus epidermidis ATCC 23760 at 1 ug/mL by BacLight assay relative to untreated control; type: functional, organism-based; how it was run: as §4
[21] = tested on: Staphylococcus aureus; assay: Bactericidal activity against Staphylococcus aureus ATCC 25923 at 16 ug/ml by time-kill analysis; type: functional, organism-based
[22] = tested on: Staphylococcus epidermidis; assay: Bactericidal activity against Staphylococcus epidermidis ATCC 23760 at 4 ug/ml after 6 hrs by time-kill analysis; type: functional, organism-based
[23] = tested on: Staphylococcus aureus; assay: Inhibition of protein synthesis in Staphylococcus aureus ATCC 25923 assessed as incorporation of [14C]isoleucine at 1 ug/ml by liquid scintillation counter; type: functional, organism-based; how it was run: as §2
[24] = tested on: Staphylococcus epidermidis; assay: Inhibition of DNA synthesis in Staphylococcus epidermidis ATCC 23760 assessed as incorporation of [3H]thymidine at 1 ug/ml by liquid scintillation counter; type: functional, organism-based; how it was run: as §2
[25] = tested on: Staphylococcus epidermidis; assay: Inhibition of RNA synthesis in Staphylococcus epidermidis ATCC 23760 assessed as incorporation of [3H]uridine at 1 ug/ml by liquid scintillation counter; type: functional, organism-based; how it was run: as §2
[26] = tested on: Staphylococcus aureus; assay: Antimicrobial activity against Staphylococcus aureus ATCC 25923 by microdilution method; type: functional
[27] = tested on: Staphylococcus epidermidis; assay: Inhibition of lipid synthesis in Staphylococcus epidermidis ATCC 23760 assessed as incorporation of [14C]acetate at 1 ug/ml after 60 mins by liquid scintillation counter; type: functional, organism-based; how it was run: as §2
[28] = tested on: Staphylococcus epidermidis; assay: Inhibition of cell wall synthesis in Staphylococcus epidermidis ATCC 23760 assessed as incorporation of [3H]N-acetylglucosamine at 1 ug/ml after 60 mins by liquid scintillation counter; type: functional, organism-based; how it was run: as §2
[29] = Ratio of IC50 for mammalian ribosomal activity to ribosomal activity in Escherichia coli S30 by coupled transcription/translation assay; type: subcellular; details: Ribosome
[30] = tested on: Staphylococcus epidermidis; assay: Induction of bacterial membrane damage in Staphylococcus epidermidis ATCC 23760 at 2 to 8 ug/mL by BacLight assay; type: functional, organism-based; how it was run: as §4
[31] = tested on: Staphylococcus epidermidis; assay: Inhibition of protein synthesis in Staphylococcus epidermidis ATCC 23760 assessed as incorporation of [14C]isoleucine at 1 ug/ml by liquid scintillation counter; type: functional, organism-based; how it was run: as §2
[32] = tested on: Staphylococcus aureus; assay: Inhibition of RNA synthesis in Staphylococcus aureus ATCC 25923 assessed as incorporation of [3H]uridine at 1 ug/ml by liquid scintillation counter; type: functional, organism-based; how it was run: as §2
[33] = tested on: Staphylococcus aureus; assay: Inhibition of DNA synthesis in Staphylococcus aureus ATCC 25923 assessed as incorporation of [3H]thymidine at 1 ug/ml by liquid scintillation counter; type: functional, organism-based; how it was run: as §2
[34] = tested on: Staphylococcus epidermidis; assay: Bactericidal activity against Staphylococcus epidermidis ATCC 23760 by time-kill analysis; type: functional
[35] = tested on: Staphylococcus epidermidis; assay: Induction of bacterial membrane damage in Staphylococcus epidermidis ATCC 23760 at 2 ug/mL by BacLight assay relative to untreated control; type: functional; how it was run: as §4
[36] = tested on: Staphylococcus epidermidis; assay: Bactericidal activity against Staphylococcus epidermidis ATCC 23760 at 8 ug/ml after 4 hrs by time-kill analysis; type: functional, organism-based

## N#CC(C#N)=NNc1cccc(Cl)c1 [CARBONYL CYANIDE M-CHLOROPHENYLHYDRAZONE]
[1]
  Activity: <40%
[2]
  Activity: <40%

## CC(C)[C@@H]1NC(=O)[C@H](C)OC(=O)[C@@H](C(C)C)NC(=O)[C@@H](C(C)C)OC(=O)[C@H](C(C)C)NC(=O)[C@H](C)OC(=O)[C@@H](C(C)C)NC(=O)[C@@H](C(C)C)OC(=O)[C@H](C(C)C)NC(=O)[C@H](C)OC(=O)[C@@H](C(C)C)NC(=O)[C@@H](C(C)C)OC1=O [VALINOMYCIN]
[3]
  Activity: <40%
[4]
  Activity: <40%

## CC(=O)NC[C@H]1CN(c2ccc(N3CCOCC3)c(F)c2)C(=O)O1 [LINEZOLID]
[5]
  MIC: 2 µg/mL (≈ 5.93 µM)
[6]
  Activity: Active
[7]
  inhibition: inactive
[8]
  Activity: Active
[9]
  inhibition: Active
[10]
  IC50: 0.1 mM
[11]
  inhibition: inactive
[12]
  Activity: inactive
[13]
  IC50: 11.9 mM
[14]
  inhibition: Active
[15]
  Activity: inactive
[16]
  inhibition: inactive
[17]
  inhibition: Active
[18]
  inhibition: Active
[19]
  inhibition: inactive

## CC(=O)NC[C@H]1CN(c2ccc(N3CCN(Cc4ccc([N+](=O)[O-])o4)CC3)c(F)c2)C(=O)O1 [RANBEZOLID]
[5]
  MIC: 1 µg/mL (≈ 2.17 µM)
[20]
  Activity: inactive
[6]
  Activity: Active
[21]
  Activity: Active
[22]
  Activity: Active
[23]
  inhibition: Active
[24]
  inhibition: inactive
[10]
  IC50: 0.017 mM
[25]
  inhibition: inactive
[26]
  MIC: 1 µg/mL (≈ 2.17 µM)
[27]
  inhibition: Active
[28]
  inhibition: Active
[12]
  Activity: inactive
[29]
  Ratio: 865
[13]
  IC50: 14.7 mM
[30]
  Activity: Active
[31]
  inhibition: Active
[15]
  Activity: Active
[32]
  inhibition: inactive
[33]
  inhibition: inactive
[34]
  Activity: 99.9%
[35]
  Activity: 50%
[36]
  Activity: Active
